# In all, about 51,000 compounds went through this assay and about 150 (0.29%) were called active.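 The calls were made as follows: active = both repeat wells score below -2 in polarization z-score versus plate sample wells, excluding overly bright wells; inactive = the rest.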 Only a selection was taken, and actives are over-represented in it overall.
# Test system: LANA (ORF73) N-terminal peptide binding to nucleosomes, Human herpesvirus 8
# Assay: LANA N-terminal peptide–nucleosome interaction blockers – biochemical, fluorescence polarization, FITC-LANA1-23, chicken nucleosomes, primary screen (AID 720717)
# Settings: FITC-LANA1-23 / chicken nucleosome fluorescence polarization; active compounds read low
# Procedure, shortened: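 test system = FITC-LANA peptide and chicken nucleosomes | amount = 240 nM purified chicken nucleosomes (480 nM peptide binding sites), final | reagent = 50 nM FITC-LANA1-23 probe | medium = TEN-BT buffer, pH 7.5 | doses = single compound addition by pin transfer, 100 nL per well | timing = 10–45 min, room temperature | detection = fluorescence polarization | repeats = duplicate plates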
row,Compound,z-score
1,CC1(C)CC(Nc2nc(Cl)c(C#N)c(Cl)c2Cl)CC(C)(C)N1,-1.52 (inactive)
2,O=C(c1ccccc1)c1cc(Cl)ccc1NC(=O)C(F)(F)F,-0.891 (inactive)
3,CCOC(=O)c1sc2nc3c(cc2c1N)CN(C)CC3,0.365 (inactive)
4,Cc1cccc(NC(=O)OC2CN3CCC2CC3)c1 (stereo not given),-0.799 (inactive)
5,CN1CCc2c(c(S)[nH]c(=S)c2C#N)C1,-3.73 (active)

# Source: PubChem BioAssay AID720717 (ICCB-Longwood Screening Facility, Harvard Medical School, 2013)
